Here are results for 13 molecules from ChEMBL document CHEMBL4308855, “Synthesis, in vitro and in vivo evaluation of 2-aryl-4H-chromene and 3-aryl-1H-benzo[f]chromene derivatives as novel α-glucosidase inhibitors” (Bioorg Med Chem Lett, 2019).

The subject of assay [1] is Rattus norvegicus. The assay is described as follows: In vivo inhibition of intestinal maltase-glucoamylase in Wistar rat assessed as reduction in postprandial hyperglycemia at 2.2 mg/kg, po pretreated for 30 mins followed by maltose challenge and measured after 30 to 120 mins by OMTT. It counts as functional, organism-based. A digest of the protocol:
(§1)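 Male Wistar rats received the test agent per os at the dose in the line, then a 2 g/kg maltose load. Blood glucose was followed after the maltose challenge. n = 5 per group, reported as m ± SEM. Comparisons were by 1-way ANOVA against vehicle and the reference group.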

Assay [2] relates to Saccharomyces cerevisiae. The assay can be described thus: Inhibition of Saccharomyces cerevisiae alpha-glucosidase at 1 mM using […] preincubated for 5 mins followed by substrate addition and measured after 15 mins relative to control. Particulars: in the assay text read “p-nitrophenyl alpha-D-glucopyranoside” for “p-nitrophenyl beta-D-glucopyranoside”. The procedure, abridged: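 Single-concentration screen at 1 mM against S. cerevisiae α-glucosidase. p-Nitrophenyl-α-D-glucopyranoside substrate was fixed at 1 mM, well above the Km determined in fixed-time runs, to saturate the enzyme. Inhibition is relative to the negative control, with significance by Student t-test (p < 0.05).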

Assay [3] can be described thus: Inhibition of Saccharomyces cerevisiae alpha-glucosidase using […] preincubated for 5 mins followed by substrate addition and measured after 15 mins. Particulars: in the assay text read “p-nitrophenyl alpha-D-glucopyranoside” for “p-nitrophenyl beta-D-glucopyranoside”. A digest of the protocol:
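S. cerevisiae α-glucosidase with p-nitrophenyl-α-D-glucopyranoside substrate fixed at 1 mM (above Km, saturating). Inhibitor was tested across a 10^-3–10^-9 M range. IC50 was obtained by nonlinear regression of the concentration–inhibition data.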

Assay [4] concerns Saccharomyces cerevisiae. The assay can be described thus: Potency index, ratio of acarbose IC50 to test compound IC50 for Saccharomyces cerevisiae alpha-glucosidase.
For the next assay, the target named is Alpha glucosidase (Homo sapiens, UniProt O43451+P10253+P14410+Q2M2H8). The assay can be described thus: Inhibition of alpha-glucosidase (unknown origin) using p-nitrophenyl beta-D-glucopyranoside as substrate measured after 20 mins. It counts as protein assay.
Assay [5] has as its system Rattus norvegicus. The assay can be described thus: In vivo inhibition of intestinal maltase-glucoamylase in Wistar rat assessed as reduction in postprandial hyperglycemia at 5 mg/kg, po pretreated for 30 mins followed by maltose challenge and measured after 30 to 120 mins by OMTT. It counts as functional, organism-based. The procedure, abridged:
as §1

Molecules are shown by their SMILES. Activity calls are given as the source filed them. No cut-off for these calls is given here.

In the case of `C1=C(c2ccccc2)Oc2ccccc2C1c1ccccc1` (configuration not stated), in the assay with Rattus norvegicus [1], the inhibition result is “Active”. In the assay on Saccharomyces cerevisiae [2], this molecule returned an inhibition of 60.8%. This molecule gave an IC50 in assay [3] of 62.3 µM. Besides, the Ratio IC50 with Saccharomyces cerevisiae [4] turned out to be 9.

Turning to `COc1ccc(C2CCc3c(ccc4ccccc34)O2)cc1` (configuration not stated), the inhibition in the assay with Saccharomyces cerevisiae [2] worked out at 19.7%.

On to `Oc1cc(O)c2c(c1)O[C@@H](c1ccc(O)c(O)c1)[C@H](O)C2` [(-)-CATECHIN], for which, on Alpha glucosidase, the IC50 was 53.8 µM.

In the assay on Saccharomyces cerevisiae [2], `CCc1ccc(C2=CCc3c(ccc4ccccc34)O2)cc1` registered an inhibition of 91.7%. In addition, the IC50 in assay [3] was determined as 649 µM.

Regarding `Clc1ccc(C2=CC(c3ccccc3)c3ccccc3O2)cc1` (configuration not stated), the inhibition in the assay on Saccharomyces cerevisiae [2] was 69%. The same molecule gave a half-inhibitory concentration (IC50) in assay [3] of 950 µM.

In the assay on Saccharomyces cerevisiae [2], `C1=C(c2ccccc2)Oc2ccc3ccccc3c2C1c1ccccc1` (configuration not stated) had an inhibition of 39.6%.

For the molecule `C[C@H]1O[C@H](O[C@H]2[C@H](O)[C@@H](O)[C@@H](O[C@H]3[C@H](O)[C@@H](O)C(O)O[C@@H]3CO)O[C@@H]2CO)[C@H](O)[C@@H](O)[C@@H]1N[C@H]1C=C(CO)[C@@H](O)[C@H](O)[C@H]1O` (some centres not stated) [ACARBOSE], the inhibition in the assay on Saccharomyces cerevisiae [2] is 55.8%. This molecule showed an IC50 in assay [3] of 544 µM. For the same molecule, the inhibition entry in the assay on Rattus norvegicus [5] was “Active”.

For the molecule `C1=C(c2ccccc2)Oc2ccc3ccccc3c2C1`, the inhibition in the assay with Saccharomyces cerevisiae [2] came to 10.8%.

On to `COc1ccc(C2C=C(c3ccc(O)cc3)Oc3ccc4ccccc4c32)cc1` (configuration not stated), for which the inhibition with Saccharomyces cerevisiae [2] amounted to 36.1%.

Consider `Clc1ccc(C2C=C(c3ccccc3)Oc3ccc4ccccc4c32)cc1` (configuration not stated), for which, in the assay on Saccharomyces cerevisiae [2], the inhibition worked out at 18.3%.

In the assay on Saccharomyces cerevisiae [2], `Cc1ccc(C2=CC(c3ccc(Cl)cc3)c3c(ccc4ccccc34)O2)cc1` (configuration not stated) displayed an inhibition of 47.6%. In assay [3], this molecule had an IC50 of 898 µM.

`Clc1ccc(C2=CC(c3ccc(Cl)cc3)c3c(ccc4ccccc34)O2)cc1` (configuration not stated) yielded an inhibition with Saccharomyces cerevisiae [2] of 14.9%.

For `COc1ccc(C2C=C(c3ccccc3)Oc3ccc4ccccc4c32)cc1OC` (configuration not stated), the inhibition in the assay with Saccharomyces cerevisiae [2] came to 43.7%. In addition, in assay [3], the IC50 was over 1000 µM.
